The source made the active and inactive calls. The calls are words filed in the database; no cut-off is given here. Where a SMILES comes first, the peptide text is derived from it. Bridges are numbered along the chain shown (N, C = ends). [ ]: non-standard residue; d: D form. Orn = NCCC[C@H](N)C(=O)O; Mpa = O=C(O)CCS
How the values were obtained:
[1] = molecular target: T1, Oxytocin receptor (Homo sapiens) (UniProt P30559); test: Antagonist activity at human OTR expressed in HEK293 cell membranes assessed as inhibition of OT-induced IP1 accumulation by measuring IP1 level at 100 nM measured after 1 hr by flourescence assay relative to control; format: functional, cell-based; set-up: scale not given: the % may be the effect or the level left
T1 sequence (whole entry): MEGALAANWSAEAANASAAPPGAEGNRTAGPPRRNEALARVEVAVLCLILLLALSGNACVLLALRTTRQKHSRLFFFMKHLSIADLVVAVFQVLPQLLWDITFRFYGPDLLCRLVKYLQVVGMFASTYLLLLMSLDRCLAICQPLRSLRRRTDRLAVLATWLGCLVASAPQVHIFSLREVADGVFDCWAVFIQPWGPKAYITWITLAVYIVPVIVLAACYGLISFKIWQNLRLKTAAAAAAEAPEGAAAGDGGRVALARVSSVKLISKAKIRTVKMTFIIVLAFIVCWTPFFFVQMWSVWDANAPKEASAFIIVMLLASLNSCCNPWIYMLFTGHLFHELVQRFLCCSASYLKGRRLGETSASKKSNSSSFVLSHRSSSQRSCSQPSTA

[2] = molecular target: T1, Oxytocin receptor (Homo sapiens); test: Antagonist activity at human OTR expressed in HEK293 cell membranes assessed as inhibition of OT-induced IP1 accumulation by measuring IP1 level at 10 uM measured after 1 hr by fluorescence assay relative to control; format: functional, cell-based; set-up: scale not given: the % may be the effect or the level left
[3] = molecular target: T2, Oxytocin receptor (Homo sapiens, UniProt P30559); test: Antagonist activity at human OTR expressed in HEK293 cell membranes assessed as inhibition of OT-induced IP1 accumulation measured after 1 hr by fluorescence assay; format: functional, cell-based
T2 sequence (P30559 whole entry): T1 sequence (whole entry)

[4] = molecular target: T3, Vasopressin V1a receptor (Homo sapiens, UniProt P37288); test: Antagonist activity at human vasopressin 1a receptor expressed in HEK293 cell membranes assessed as inhibition of AVP-induced IP1 accumulation by measuring IP1 level at 100 nM measured after 1 hr by fluorescence assay relative to control; format: functional, cell-based; set-up: scale not given: the % may be the effect or the level left
Target sequence in this assay (P37288 whole entry, looked up): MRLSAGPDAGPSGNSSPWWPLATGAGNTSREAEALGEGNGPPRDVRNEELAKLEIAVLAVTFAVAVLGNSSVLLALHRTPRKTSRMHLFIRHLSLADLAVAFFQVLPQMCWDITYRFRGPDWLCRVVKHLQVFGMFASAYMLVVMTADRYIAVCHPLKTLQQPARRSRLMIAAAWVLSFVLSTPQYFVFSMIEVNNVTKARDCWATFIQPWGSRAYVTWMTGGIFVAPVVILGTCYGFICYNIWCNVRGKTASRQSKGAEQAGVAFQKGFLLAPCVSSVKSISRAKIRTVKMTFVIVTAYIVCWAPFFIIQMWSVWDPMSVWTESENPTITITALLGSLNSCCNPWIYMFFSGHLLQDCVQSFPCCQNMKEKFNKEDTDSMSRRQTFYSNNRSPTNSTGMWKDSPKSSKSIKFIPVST

[5] = molecular target: T3, Vasopressin V1a receptor; test: Antagonist activity at human vasopressin 1a receptor expressed in HEK293 cell membranes assessed as inhibition of AVP-induced IP1 accumulation by measuring IP1 level at 10 uM measured after 1 hr by fluorescence assay relative to control; format: functional, cell-based; set-up: scale not given: the % may be the effect or the level left
Target sequence in this assay (P37288 whole entry, looked up): as above

[6] = molecular target: T3, Vasopressin V1a receptor; test: Antagonist activity at human vasopressin 1a receptor expressed in HEK293 cell membranes assessed as inhibition of AVP-induced IP1 accumulation measured after 1 hr by fluorescence assay; format: functional, cell-based
Target sequence in this assay (P37288 whole entry): as the sequence (P37288 whole entry, looked up) above

[7] = molecular target: T1, Oxytocin receptor (Homo sapiens); test: Antagonist activity at human OTR expressed in CHO cell membranes assessed as inhibition of OT-induced IP1 accumulation by measuring IP1 level at 100 nM measured after 1 hr by fluorescence assay relative to control; format: functional, cell-based; set-up: scale not given: the % may be the effect or the level left
[8] = molecular target: T1, Oxytocin receptor (Homo sapiens); test: Antagonist activity at human OTR expressed in CHO cell membranes assessed as inhibition of OT-induced IP1 accumulation by measuring IP1 level at 10 uM measured after 1 hr by fluorescence assay relative to control; format: functional, cell-based; set-up: scale not given: the % may be the effect or the level left
[9] = molecular target: T2, Oxytocin receptor; test: Antagonist activity at human OTR expressed in CHO cell membranes assessed as inhibition of OT-induced IP1 accumulation measured after 1 hr by fluorescence assay; format: functional, cell-based
[10] = molecular target: T3, Vasopressin V1a receptor; test: Antagonist activity at human vasopressin 1a receptor expressed in CHO cell membranes assessed as inhibition of AVP-induced IP1 accumulation by measuring IP1 level at 100 nM measured after 1 hr by fluorescence assay relative to control; format: functional, cell-based; set-up: scale not given: the % may be the effect or the level left
Target sequence in this assay (P37288 whole entry, looked up): as above

[11] = molecular target: T3, Vasopressin V1a receptor; test: Antagonist activity at human vasopressin 1a receptor expressed in CHO cell membranes assessed as inhibition of AVP-induced IP1 accumulation by measuring IP1 level at 10 uM measured after 1 hr by fluorescence assay relative to control; format: functional, cell-based; set-up: scale not given: the % may be the effect or the level left
Target sequence in this assay (P37288 whole entry, looked up): as above

[12] = molecular target: T3, Vasopressin V1a receptor; test: Antagonist activity at human vasopressin 1a receptor expressed in CHO cell membranes assessed as inhibition of AVP-induced IP1 accumulation by measuring IP1 level measured after 1 hr by fluorescence assay; format: functional, cell-based
Target sequence in this assay (P37288 whole entry): as the sequence (P37288 whole entry, looked up) above

[13] = molecular target: T1, Oxytocin receptor (Homo sapiens); test: (§1) Antagonist activity at human OTR expressed in HEK293 cell membranes assessed as inhibition of OT-induced increase in Ca2+ flux by measuring intracellular calcium level at 10 uM preincubated for 5 mins followed by OT addition measured after 5 mins for every 2 secs by Ca5 dye based FLIPR assay (reference value: 4.5 +/- 0.1%); format: functional
Procedure, shortened: (§2)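 HEK cells were pre-incubated 5 min with compound (10 μM) or vehicle (0.1% DMSO). Agonist was then added: OT for hOTR, AVP for hV1aR. Peak Ca5 fluorescence was taken as fold-change over baseline. A 4-parameter fit gave pEC50 and Max. Run in duplicate with 5-6 independent replicates, mean ± S.E.M.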

[14] = molecular target: T3, Vasopressin V1a receptor; test: as §1, with “vasopressin 1a receptor” for “OTR”, “AVP-induced” for “OT-induced”, “AVP” for “OT”, “5.2” for “4.5”, “0.2%)” for “0.1%)”; format: functional; procedure, shortened: as §2
Target sequence in this assay (P37288 whole entry, looked up): as above

[15] = molecular target: T2, Oxytocin receptor; test: Displacement of [3H]-oxytocin from human OTR expressed in HEK293 cell membranes after 90 mins by microbeta scintillation counting method
[16] = molecular target: T3, Vasopressin V1a receptor; test: Displacement of [3H]-vasopressin from human vasopressin 1a receptor expressed in HEK293 cell membranes after 90 mins by microbeta scintillation counting method
Target sequence in this assay (P37288 whole entry): as the sequence (P37288 whole entry, looked up) above

[17] = molecular target: T1, Oxytocin receptor (Homo sapiens); test: Agonist activity at human OTR expressed in HEK293 cell membranes induction of IP1 accumulation at 0.1 to 10 uM measured after 1 hr by fluorescence assay; format: functional, cell-based
Procedure, shortened: (§3)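 IP1 accumulation in HEK or stably transfected CHO cells expressing hOTR or hV1aR. Compounds tested alone at 100 nM and 10 μM against vehicle (basal). Reference agonist was OT 10 nM at hOTR or AVP 10 nM at hV1aR. Non-transfected HEK cells given OT served as a specificity check. Mean ± S.E.M.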

[18] = molecular target: T3, Vasopressin V1a receptor; test: Agonist activity at human vasopressin 1a receptor expressed in HEK293 cell membranes assessed as induction of IP1 accumulation at 0.1 to 10 uM measured after 1 hr by fluorescence assay; format: functional, cell-based; procedure, shortened: as §3
Target sequence in this assay (P37288 whole entry, looked up): as above

[19] = molecular target: T1, Oxytocin receptor (Homo sapiens); test: Positive allosteric modulation of human OTR expressed in HEK293 cell membranes assessed as increase in OT-induced IP1 accumulation at 10 uM measured after 1 hr by fluorescence assay; format: functional, cell-based
Procedure, shortened: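 hOTR-transfected HEK cells treated with ~EC10 OT (3 nM) plus compound (10 μM) or vehicle (0.1% DMSO). IP1 measured and compared with OT plus vehicle. Mean ± S.E.M.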

[20] = molecular target: T1, Oxytocin receptor (Homo sapiens); test: Agonist activity at human OTR expressed in HEK293 cell membranes assessed as increase in Ca2+ flux at 0.1 to 10 uM measured after 5 mins for every 2 secs by Ca5 dye based FLIPR assay; format: functional
Procedure, shortened: (§4)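 Intracellular Ca2+ read by FLIPR with Ca5 dye in HEK or stably transfected CHO cells expressing hOTR or hV1aR. Compounds added alone at 100 nM and 10 μM. Response taken as the change in fluorescence.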

[21] = molecular target: T3, Vasopressin V1a receptor; test: Agonist activity at human vasopressin 1a receptor expressed in HEK293 cell membranes assessed as increase in Ca2+ flux at 0.1 to 10 uM measured after 5 mins for every 2 secs by Ca5 dye based FLIPR assay; format: functional; procedure, shortened: as §4
[22] = molecular target: T1, Oxytocin receptor (Homo sapiens); test: Agonist activity at human OTR expressed in CHO cell membranes assessed as increase in Ca2+ flux at 0.1 to 10 uM measured after 5 mins for every 2 secs by Ca5 dye based FLIPR assay; format: functional; procedure, shortened: as §4
[23] = molecular target: T3, Vasopressin V1a receptor; test: Agonist activity at human vasopressin 1a receptor expressed in CHO cell membranes assessed as increase in Ca2+ flux at 0.1 to 10 uM measured after 5 mins for every 2 secs by Ca5 dye based FLIPR assay; format: functional; procedure, shortened: as §4
[24] = molecular target: T1, Oxytocin receptor (Homo sapiens); test: Agonist activity at human OTR expressed in CHO cell membranes assessed as induction of IP1 accumulation at 0.1 to 10 uM measured after 1 hr by fluorescence assay; format: functional, cell-based; procedure, shortened: as §3
[25] = molecular target: T3, Vasopressin V1a receptor; test: Agonist activity at human vasopressin 1a receptor expressed in CHO cell membranes assessed as induction of IP1 accumulation at 0.1 to 10 uM measured after 1 hr by fluorescence assay; format: functional, cell-based; procedure, shortened: as §3

Row | Activity [1] [%] | Activity [2] [%] | IC50 ([3]; read-out: pIC50 (converted)) [µM] | Activity [4] [%] | Activity [5] [%] | IC50 [6] [µM] | Activity [7] [%] | Activity [8] [%] | IC50 [9] [µM] | Activity [10] [%] | Activity [11] [%] | IC50 [12] [µM] | %max [13] [%] | %max [14] [%] | Ki [15] [µM] | Ki [16] [µM] | Activity [18] | Activity [19] | Activity [20] | Activity [21] | also measured | Structure (SMILES)
1 | 98.3 | 90.4 | > 10 | 84.7 | 77.9 | > 10 | 85.5 | 79.5 | > 10 | 86.5 | 79.3 | > 10 | 4.4 | 5.1 | > 10 | > 10 | inactive | inactive | inactive | inactive | Activity [17]: inactive; Activity [22]: inactive; Activity [23]: inactive; Activity [24]: inactive; Activity [25]: inactive | Cn1nccc1NS(=O)(=O)c1ccc(C(F)(F)F)cc1
2 | 70.6 | 65.5 | > 10 | 109 | 104 | > 10 | 83.2 | 82.1 | > 10 | 84.8 | 83.1 | > 10 | 4.4 | 5.3 | > 10 | > 10 | inactive | inactive | inactive | inactive | Activity [22]: inactive; Activity [23]: inactive; Activity [24]: inactive; Activity [25]: inactive | O=S(=O)(Nc1ccnn1-c1ccccn1)c1ccc(C(F)(F)F)cc1
3 |  |  |  |  |  |  |  |  |  |  |  |  |  |  |  |  |  |  |  |  | IC50 ([3]; read-out: IC50): 0.372 µM | CCOc1ccc(C[C@H]2NC(=O)CCSSC[C@@H](C(=O)N3CCC[C@H]3C(=O)N[C@@H](CCCN)C(=O)NCC(N)=O)NC(=O)[C@H](CC(N)=O)NC(=O)[C@H]([C@@H](C)O)NC(=O)[C@H]([C@@H](C)CC)NC2=O)cc1 [ATOSIBAN] ([Mpa][dY](Et)ITNCP[Orn]G-NH2; disulfide 1-6)
4 | 82.5 | 72.5 | > 10 | 112 | 105 | > 10 | 90.5 | 94.7 | > 10 | 100 | 105 | > 10 | 4 | 5 | > 10 | > 10 | inactive | inactive | inactive | inactive | Activity [17]: inactive; Activity [22]: inactive; Activity [23]: inactive; Activity [24]: inactive; Activity [25]: inactive | Cn1nccc1NS(=O)(=O)c1ccc(Cl)cc1
5 | 89.5 | 78.1 | > 10 | 85.9 | 80.2 | > 10 | 83.9 | 71.1 | > 10 | 103 | 116 | > 10 | 4.5 | 5.3 | > 10 | > 10 | inactive | inactive | inactive | inactive | Activity [22]: inactive; Activity [23]: inactive; Activity [24]: inactive; Activity [25]: inactive | O=S(=O)(Nc1ccnn1-c1ccccn1)c1ccc(Cl)cc1

Reference: ChEMBL document CHEMBL4138097, “Investigation of pyrazolo-sulfonamides as putative small molecule oxytocin receptor agonists” (Eur J Med Chem, 2017)
